Measurements as given in ChEMBL document CHEMBL5653631, “A Potent and Selective ULK1 Inhibitor Suppresses Autophagy and Sensitizes Cancer Cells to Nutrient Stress” (iScience, 2018).

What was measured:
[1] = biological target: T1, Serine/threonine-protein kinase PLK4 (Homo sapiens) (UniProt O00444); assay: Inhibition of human recombinant PLK4 at 40 nM related to control ULK1
T1 sequence (whole entry): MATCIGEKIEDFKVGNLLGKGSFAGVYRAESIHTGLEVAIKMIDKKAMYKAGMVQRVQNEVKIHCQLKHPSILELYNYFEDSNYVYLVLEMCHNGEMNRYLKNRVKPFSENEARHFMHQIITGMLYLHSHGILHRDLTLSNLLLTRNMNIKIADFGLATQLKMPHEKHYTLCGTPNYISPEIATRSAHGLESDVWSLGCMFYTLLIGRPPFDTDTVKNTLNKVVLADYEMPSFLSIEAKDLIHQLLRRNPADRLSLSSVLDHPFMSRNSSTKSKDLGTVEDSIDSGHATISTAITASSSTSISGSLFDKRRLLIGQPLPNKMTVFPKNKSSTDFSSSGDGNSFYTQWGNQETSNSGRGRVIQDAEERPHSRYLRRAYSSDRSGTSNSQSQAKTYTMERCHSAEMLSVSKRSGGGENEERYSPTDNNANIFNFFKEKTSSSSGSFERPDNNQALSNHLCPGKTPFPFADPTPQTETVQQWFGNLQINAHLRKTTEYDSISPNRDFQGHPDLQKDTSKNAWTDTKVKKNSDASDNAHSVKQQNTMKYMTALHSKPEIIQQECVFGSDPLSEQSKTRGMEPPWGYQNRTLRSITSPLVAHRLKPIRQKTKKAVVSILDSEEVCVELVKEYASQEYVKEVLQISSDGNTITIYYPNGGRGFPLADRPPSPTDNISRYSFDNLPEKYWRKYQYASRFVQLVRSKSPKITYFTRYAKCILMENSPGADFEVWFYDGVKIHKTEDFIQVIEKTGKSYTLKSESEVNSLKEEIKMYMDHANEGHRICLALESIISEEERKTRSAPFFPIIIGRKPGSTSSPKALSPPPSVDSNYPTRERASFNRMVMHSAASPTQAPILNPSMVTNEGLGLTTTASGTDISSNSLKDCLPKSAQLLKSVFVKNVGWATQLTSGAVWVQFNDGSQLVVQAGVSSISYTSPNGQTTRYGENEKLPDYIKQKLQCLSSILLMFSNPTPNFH

[2] = biological target: T2, Dual specificity tyrosine-phosphorylation-regulated kinase 3 (Homo sapiens) (UniProt O43781); assay: Inhibition of human recombinant DYRK3 at 40 nM in presence of ATP by radiometric assay relative to control
T2 sequence (whole entry): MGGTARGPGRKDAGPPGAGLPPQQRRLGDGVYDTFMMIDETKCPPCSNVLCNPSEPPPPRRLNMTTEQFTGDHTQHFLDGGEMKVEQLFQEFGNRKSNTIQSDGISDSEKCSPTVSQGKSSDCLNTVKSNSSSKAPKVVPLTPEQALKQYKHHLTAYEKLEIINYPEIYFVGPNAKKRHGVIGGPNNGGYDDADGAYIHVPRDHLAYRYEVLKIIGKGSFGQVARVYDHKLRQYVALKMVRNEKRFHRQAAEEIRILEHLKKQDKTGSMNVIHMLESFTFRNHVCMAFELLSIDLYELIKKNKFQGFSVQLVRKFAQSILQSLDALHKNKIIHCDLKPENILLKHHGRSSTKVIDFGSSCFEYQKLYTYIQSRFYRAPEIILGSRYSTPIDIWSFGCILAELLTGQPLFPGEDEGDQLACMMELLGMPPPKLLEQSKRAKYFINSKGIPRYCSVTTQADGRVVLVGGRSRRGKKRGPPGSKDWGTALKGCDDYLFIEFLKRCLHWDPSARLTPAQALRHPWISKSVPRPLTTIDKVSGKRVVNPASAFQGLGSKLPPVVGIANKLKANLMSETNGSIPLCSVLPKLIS

[3] = biological target: DNA-PK/Ku70/Ku85 (Homo sapiens) (UniProt P78527+P12956+P13010); assay: Inhibition of human recombinant DNAPK at 40 nM in presence of ATP by radiometric assay relative to control; format: protein-complex assay
[4] = biological target: Receptor-interacting serine/threonine-protein kinase 2 (Homo sapiens) (UniProt O43353); assay: Inhibition of human recombinant RIPK2 at 40 nM related to control ULK1
Sequence of Receptor-interacting serine/threonine-protein kinase 2 (Homo sapiens) (O43353 whole entry): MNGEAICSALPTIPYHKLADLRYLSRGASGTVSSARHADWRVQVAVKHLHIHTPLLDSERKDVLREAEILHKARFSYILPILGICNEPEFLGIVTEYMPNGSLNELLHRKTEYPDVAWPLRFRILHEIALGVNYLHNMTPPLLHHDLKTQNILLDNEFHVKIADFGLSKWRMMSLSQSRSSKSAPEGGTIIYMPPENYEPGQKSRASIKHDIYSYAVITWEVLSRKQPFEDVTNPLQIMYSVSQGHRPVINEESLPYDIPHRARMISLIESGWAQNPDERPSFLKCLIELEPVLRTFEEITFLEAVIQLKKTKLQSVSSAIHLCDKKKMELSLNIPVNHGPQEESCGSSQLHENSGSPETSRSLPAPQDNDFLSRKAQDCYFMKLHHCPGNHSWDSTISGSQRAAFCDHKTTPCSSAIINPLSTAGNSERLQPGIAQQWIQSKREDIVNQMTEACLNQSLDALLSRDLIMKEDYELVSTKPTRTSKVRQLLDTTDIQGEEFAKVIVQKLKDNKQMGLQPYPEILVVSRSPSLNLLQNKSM

[5] = biological target: Proto-oncogene tyrosine-protein kinase Src (Homo sapiens) (UniProt P12931); assay: Inhibition of human recombinant SRC at 40 nM in presence of ATP by radiometric assay relative to control
Sequence of Proto-oncogene tyrosine-protein kinase Src (Homo sapiens) (P12931 2-536 limits assumed): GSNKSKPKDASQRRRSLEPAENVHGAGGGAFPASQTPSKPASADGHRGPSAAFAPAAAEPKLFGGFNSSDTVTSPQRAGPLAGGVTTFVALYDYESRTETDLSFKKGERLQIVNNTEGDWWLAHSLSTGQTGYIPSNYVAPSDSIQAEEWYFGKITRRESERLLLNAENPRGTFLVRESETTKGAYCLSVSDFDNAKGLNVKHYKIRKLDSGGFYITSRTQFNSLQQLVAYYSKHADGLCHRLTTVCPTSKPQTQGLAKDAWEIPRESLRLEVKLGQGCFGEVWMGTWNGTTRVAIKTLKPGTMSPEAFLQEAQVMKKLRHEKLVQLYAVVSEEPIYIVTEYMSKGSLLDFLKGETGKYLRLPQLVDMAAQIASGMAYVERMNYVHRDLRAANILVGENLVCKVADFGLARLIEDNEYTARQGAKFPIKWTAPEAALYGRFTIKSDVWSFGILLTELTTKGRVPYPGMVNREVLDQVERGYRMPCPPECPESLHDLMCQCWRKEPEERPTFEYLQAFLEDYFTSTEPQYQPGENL

[6] = biological target: Tyrosine-protein kinase Fer (Homo sapiens) (UniProt P16591); assay: Inhibition of human recombinant FER at 40 nM related to control ULK1
[7] = biological target: Proto-oncogene tyrosine-protein kinase ROS (Homo sapiens) (UniProt P08922); assay: Inhibition of human recombinant ROS at 500 nM related to control ULK1
Sequence of Proto-oncogene tyrosine-protein kinase ROS (Homo sapiens) (P08922 whole entry): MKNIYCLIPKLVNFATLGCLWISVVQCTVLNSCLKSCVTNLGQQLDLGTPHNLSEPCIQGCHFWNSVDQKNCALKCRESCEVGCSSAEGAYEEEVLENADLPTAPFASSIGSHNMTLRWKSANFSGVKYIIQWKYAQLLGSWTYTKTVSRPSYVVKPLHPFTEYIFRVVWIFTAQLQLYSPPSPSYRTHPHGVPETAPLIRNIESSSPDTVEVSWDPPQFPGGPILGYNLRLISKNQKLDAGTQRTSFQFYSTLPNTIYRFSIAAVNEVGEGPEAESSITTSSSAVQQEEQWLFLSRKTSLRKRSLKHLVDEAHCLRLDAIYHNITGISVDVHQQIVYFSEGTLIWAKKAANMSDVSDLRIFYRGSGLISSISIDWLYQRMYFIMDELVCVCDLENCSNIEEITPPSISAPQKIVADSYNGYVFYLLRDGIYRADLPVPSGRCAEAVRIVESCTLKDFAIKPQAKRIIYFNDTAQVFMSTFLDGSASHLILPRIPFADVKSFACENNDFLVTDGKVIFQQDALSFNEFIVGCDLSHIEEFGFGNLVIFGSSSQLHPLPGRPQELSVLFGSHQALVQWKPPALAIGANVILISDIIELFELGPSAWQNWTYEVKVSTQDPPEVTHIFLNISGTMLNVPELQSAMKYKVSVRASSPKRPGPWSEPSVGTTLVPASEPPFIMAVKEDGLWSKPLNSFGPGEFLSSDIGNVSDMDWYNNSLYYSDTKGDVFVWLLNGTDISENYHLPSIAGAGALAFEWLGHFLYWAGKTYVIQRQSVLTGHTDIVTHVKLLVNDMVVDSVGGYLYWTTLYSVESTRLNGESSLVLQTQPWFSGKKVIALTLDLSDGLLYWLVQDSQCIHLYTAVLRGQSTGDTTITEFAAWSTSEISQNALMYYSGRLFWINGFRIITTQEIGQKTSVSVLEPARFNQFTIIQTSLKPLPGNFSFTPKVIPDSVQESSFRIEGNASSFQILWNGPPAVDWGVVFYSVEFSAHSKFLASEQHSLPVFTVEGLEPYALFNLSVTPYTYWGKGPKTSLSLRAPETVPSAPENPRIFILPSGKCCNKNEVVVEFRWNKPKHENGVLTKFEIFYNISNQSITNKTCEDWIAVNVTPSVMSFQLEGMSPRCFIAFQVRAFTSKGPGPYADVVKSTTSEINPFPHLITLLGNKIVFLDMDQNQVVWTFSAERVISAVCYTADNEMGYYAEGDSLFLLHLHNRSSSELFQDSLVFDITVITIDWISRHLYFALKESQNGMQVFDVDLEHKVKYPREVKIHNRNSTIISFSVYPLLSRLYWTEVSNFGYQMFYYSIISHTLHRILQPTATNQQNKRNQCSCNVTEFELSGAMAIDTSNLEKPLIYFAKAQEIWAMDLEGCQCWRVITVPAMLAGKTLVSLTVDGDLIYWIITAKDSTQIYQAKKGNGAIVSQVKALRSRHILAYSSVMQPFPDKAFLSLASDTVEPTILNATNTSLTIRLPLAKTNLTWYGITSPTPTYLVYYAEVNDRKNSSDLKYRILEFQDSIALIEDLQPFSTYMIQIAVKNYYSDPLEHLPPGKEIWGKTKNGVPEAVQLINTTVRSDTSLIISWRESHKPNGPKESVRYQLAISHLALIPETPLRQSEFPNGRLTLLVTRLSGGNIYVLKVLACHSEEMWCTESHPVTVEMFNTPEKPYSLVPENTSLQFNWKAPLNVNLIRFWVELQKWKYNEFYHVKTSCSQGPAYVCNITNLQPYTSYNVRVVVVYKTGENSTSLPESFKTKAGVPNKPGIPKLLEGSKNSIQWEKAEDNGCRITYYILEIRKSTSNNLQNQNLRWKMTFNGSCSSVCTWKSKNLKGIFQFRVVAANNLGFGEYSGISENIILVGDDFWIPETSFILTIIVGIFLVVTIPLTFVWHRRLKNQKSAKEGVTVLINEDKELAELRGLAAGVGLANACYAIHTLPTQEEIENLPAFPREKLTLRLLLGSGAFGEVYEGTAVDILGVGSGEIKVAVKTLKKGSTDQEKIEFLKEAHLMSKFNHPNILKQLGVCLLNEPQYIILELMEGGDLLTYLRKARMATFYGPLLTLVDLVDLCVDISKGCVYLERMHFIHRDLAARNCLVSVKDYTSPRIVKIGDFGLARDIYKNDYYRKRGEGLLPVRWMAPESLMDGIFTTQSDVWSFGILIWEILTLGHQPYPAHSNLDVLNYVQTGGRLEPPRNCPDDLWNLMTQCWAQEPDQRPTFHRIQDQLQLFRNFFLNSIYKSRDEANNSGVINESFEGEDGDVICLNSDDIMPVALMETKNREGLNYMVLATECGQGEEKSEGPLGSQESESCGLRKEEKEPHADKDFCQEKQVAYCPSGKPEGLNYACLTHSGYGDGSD

[8] = biological target: Serine/threonine-protein kinase MARK1 (Homo sapiens) (UniProt Q9P0L2); assay: Inhibition of human recombinant MARK1 at 500 nM related to control ULK1
Sequence of Serine/threonine-protein kinase MARK1 (Homo sapiens) (Q9P0L2 whole entry, looked up): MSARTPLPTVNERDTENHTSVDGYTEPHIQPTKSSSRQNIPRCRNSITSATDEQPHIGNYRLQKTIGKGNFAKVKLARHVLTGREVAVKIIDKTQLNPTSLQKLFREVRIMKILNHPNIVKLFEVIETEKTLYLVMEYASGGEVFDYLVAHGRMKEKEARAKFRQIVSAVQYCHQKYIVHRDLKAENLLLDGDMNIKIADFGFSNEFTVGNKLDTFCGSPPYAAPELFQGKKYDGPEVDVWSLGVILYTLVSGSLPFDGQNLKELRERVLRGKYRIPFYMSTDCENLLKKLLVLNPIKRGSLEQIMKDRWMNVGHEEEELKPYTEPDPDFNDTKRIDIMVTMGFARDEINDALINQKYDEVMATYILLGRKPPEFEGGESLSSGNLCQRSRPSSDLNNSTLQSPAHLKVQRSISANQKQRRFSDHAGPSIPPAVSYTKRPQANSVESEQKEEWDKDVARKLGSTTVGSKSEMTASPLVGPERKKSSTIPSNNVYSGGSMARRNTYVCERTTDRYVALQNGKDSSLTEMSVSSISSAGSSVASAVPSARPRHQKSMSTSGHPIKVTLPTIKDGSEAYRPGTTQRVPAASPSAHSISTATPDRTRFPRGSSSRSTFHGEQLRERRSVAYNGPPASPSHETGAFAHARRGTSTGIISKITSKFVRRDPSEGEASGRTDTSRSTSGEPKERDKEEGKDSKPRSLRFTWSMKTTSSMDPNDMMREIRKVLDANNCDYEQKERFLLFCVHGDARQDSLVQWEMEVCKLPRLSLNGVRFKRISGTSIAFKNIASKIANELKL

[9] = biological target: Cyclin-dependent kinase 18 (Homo sapiens) (UniProt Q07002); assay: Inhibition of human recombinant PCTAIRE3 at 500 nM related to control ULK1
Sequence of Cyclin-dependent kinase 18 (Homo sapiens) (Q07002 whole entry): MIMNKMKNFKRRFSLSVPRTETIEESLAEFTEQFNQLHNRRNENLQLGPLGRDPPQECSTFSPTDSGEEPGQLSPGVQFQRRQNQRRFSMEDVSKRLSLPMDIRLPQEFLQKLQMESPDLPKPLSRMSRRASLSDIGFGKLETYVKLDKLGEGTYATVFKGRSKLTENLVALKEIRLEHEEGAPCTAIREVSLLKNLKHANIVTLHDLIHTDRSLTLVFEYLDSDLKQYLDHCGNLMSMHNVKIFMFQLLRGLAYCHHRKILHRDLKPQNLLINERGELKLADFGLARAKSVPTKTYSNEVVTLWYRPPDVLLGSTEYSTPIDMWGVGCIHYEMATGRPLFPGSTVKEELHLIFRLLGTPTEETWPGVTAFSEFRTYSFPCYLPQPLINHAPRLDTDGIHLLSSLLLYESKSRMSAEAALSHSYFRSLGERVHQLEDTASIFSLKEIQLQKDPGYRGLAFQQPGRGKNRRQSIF

[10] = biological target: Tyrosine-protein kinase Blk (Homo sapiens) (UniProt P51451); assay: Inhibition of human recombinant BLK at 500 nM in presence of ATP by radiometric assay relative to control
Procedure, shortened: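 Part of a radiometric in vitro activity panel of 327 recombinant human kinases. Each kinase was tested in duplicate at one inhibitor concentration. Activity remaining was expressed as a percentage of the vehicle control, and percent inhibition was taken as 100 minus that value.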

Homo sapiens = species on record: Homo sapiens; assay: Inhibition of human recombinant CK1d at 15 nM related to control ULK1
[11] = biological target: T3, MAPK/MAK/MRK overlapping kinase (Homo sapiens) (UniProt Q9UQ07); assay: Inhibition of human recombinant MOK at 15 nM related to control ULK1
T3 sequence (whole entry): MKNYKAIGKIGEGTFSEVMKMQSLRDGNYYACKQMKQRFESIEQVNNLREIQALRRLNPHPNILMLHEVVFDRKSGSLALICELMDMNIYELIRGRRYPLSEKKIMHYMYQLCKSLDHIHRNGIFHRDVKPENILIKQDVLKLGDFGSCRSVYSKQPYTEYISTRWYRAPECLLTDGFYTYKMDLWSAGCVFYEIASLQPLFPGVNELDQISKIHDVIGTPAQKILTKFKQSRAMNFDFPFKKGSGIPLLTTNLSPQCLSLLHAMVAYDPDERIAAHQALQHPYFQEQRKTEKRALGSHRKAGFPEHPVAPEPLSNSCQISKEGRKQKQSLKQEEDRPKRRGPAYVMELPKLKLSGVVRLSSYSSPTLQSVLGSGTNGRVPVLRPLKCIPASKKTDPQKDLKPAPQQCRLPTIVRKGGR

`O=C(N[C@@H](C1CC1)C(F)(F)F)c1cc(-c2cnn3cc(-c4ccc(F)cc4)cnc23)cs1` gave a fold change (FC) [1] of 0.1, an inhibition [2] of 30% and an inhibition [3] of 9%. For the same molecule, the fold change (FC) [4] was 0.41, the inhibition [5] was 2% and the fold change (FC) [6] was 0.
Molecule `CNC(=O)c1ccccc1Oc1nc(Nc2cc(OC)c(OC)c(OC)c2)ncc1Br` has a fold change (FC) [7] of 0, a fold change (FC) [8] of 0.73 and a fold change (FC) [9] of 0.27. For the same molecule, the inhibition [10] was 29%.
In the case of `CC(C)[C@H](NC(=O)c1cc(-c2cnn3cc(-c4ccc(OCCN5CCCCC5)cc4)cnc23)cs1)C(F)(F)F`, the fold change (FC) (Homo sapiens) is reported as 0.03 and the fold change (FC) [11] is reported as 0.06.
